Target: T1, E. coli MutL (Escherichia coli, UniProt P23367)
T1 sequence (P23367 1-615): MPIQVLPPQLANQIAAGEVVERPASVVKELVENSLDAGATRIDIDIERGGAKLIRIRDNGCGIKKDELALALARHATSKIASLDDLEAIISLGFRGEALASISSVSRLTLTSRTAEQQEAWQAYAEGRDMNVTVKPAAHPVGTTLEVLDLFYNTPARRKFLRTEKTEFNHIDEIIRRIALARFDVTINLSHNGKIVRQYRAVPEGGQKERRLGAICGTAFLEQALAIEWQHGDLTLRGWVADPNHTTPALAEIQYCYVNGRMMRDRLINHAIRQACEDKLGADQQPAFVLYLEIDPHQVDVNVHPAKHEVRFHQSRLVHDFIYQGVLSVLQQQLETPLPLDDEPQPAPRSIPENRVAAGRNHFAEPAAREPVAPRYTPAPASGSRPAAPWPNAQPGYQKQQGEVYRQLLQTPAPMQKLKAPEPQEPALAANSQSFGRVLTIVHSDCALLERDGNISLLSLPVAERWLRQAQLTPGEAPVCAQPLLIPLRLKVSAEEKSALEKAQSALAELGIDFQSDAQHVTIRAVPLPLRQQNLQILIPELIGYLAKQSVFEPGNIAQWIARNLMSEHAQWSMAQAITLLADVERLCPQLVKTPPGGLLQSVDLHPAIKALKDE
Assay: analytical sedimentation velocity titration
Type: binding
Summary of the method: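 Sedimentation velocity at 42,000 rpm and 25°C with purified MutL dialyzed into Buffer M (50 mM potassium phosphate pH 7.4, 50 mM KCl, 0.1 mM EDTA, 1 mM 2-mercaptoethanol) and filtered. Loading was 0.25–3.94 µM monomer, alone or with 1 mM MgCl2 + 35 µM AMPPNP (scanned 230/280 nm), or 1.75 µM dimer with varied AMPPNP (scanned 292 nm). Scans every 2.5 min gave c(s) distributions and weight-average s20,w.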

Nc1ncnc2c1ncn2[C@@H]1O[C@H](COP(=O)(O)OP(=O)(O)NP(=O)(O)O)[C@@H](O)[C@H]1O [AMPPNP]
Kd: 25.6 µM

— article PMC3172365 (Biochemistry, 2011)
